Most compounds without a hit are left out; they make up all but 3.9% or so of the library.
CHO parental Ca: signal in parental CHO cells, OX1R antagonist counter-screen; hit rate 0.63% among 330,000; parental CHO-K1, ATP-induced calcium, Fluo-8 fluorescence; AID 463079; inhibition, % at 5.6 µM;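 active means inhibition above that plate's mean sample inhibition plus 3 SD, cut at about 26% in these data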;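 further: 0% = ATP-challenged DMSO wells and 100% = DMSO wells without ATP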
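Assay system: untransfected parental CHO cell line. Also added: ATP agonist challenge. Dosing: one dose, 5.6 µM nominal. Measured by: Fluo-8 fluorescence. Read-out: % inhibition. Benchmarks: ATP wells versus no-ATP DMSO wells. Repeats: no replicates.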
TAAR1 antag: antagonists of human TAAR1; inhibition, % at 3 µM; Q96RJ0; CHO RD-HGA16 TAAR1, Fluo-8 calcium fluorescence, antagonist; hit rate 1.5% among 360,000; AID 624466;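 active means inhibition above a per-plate cutoff, the mean inhibition of test compounds on that plate plus 3 SD, cut at about 49% in these data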;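 further: 0% = DMSO plus EC80 beta-PEA response and 100% = DMSO alone without agonist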
Target sequence (Q96RJ0 whole entry, looked up): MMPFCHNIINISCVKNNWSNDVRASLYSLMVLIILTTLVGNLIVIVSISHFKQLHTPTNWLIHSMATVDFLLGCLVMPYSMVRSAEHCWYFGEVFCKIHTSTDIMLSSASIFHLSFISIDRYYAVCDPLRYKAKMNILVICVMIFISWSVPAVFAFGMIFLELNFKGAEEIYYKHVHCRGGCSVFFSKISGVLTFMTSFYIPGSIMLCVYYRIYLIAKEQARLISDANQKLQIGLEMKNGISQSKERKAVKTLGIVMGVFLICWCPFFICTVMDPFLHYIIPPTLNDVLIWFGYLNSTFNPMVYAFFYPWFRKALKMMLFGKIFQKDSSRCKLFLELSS
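test system = CHO RD-HGA16 cells bearing hTAAR1 | replication = singlicate | controls = DMSO-only wells and EC80 β-PEA-stimulated wells | reagent = EC80 β-phenethylamine stimulus | read-out basis = percent inhibition of PEA-evoked calcium signal, max/basal emission ratio | schedule = seeding 17-24 h prior, 75-min 37 °C, 30-min RT dye loading | signal = kinetic Fluo-8 calcium fluorescence measurement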
OX1R antag-1: human HCRTR1 antagonism; inhibition, % at 5 µM; hit rate 0.43% among 330,000; CHO/OX1R cells, Fluo-8 calcium fluorescence, orexin A; O43613;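 active means inhibition above its plate's threshold, mean inhibition of all tested compounds on the plate plus 3 SD, cut at about 37% in these data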;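 further: 0% = orexin A challenge wells and 100% = SB-334867-A antagonist wells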
Target sequence (O43613 whole entry, looked up): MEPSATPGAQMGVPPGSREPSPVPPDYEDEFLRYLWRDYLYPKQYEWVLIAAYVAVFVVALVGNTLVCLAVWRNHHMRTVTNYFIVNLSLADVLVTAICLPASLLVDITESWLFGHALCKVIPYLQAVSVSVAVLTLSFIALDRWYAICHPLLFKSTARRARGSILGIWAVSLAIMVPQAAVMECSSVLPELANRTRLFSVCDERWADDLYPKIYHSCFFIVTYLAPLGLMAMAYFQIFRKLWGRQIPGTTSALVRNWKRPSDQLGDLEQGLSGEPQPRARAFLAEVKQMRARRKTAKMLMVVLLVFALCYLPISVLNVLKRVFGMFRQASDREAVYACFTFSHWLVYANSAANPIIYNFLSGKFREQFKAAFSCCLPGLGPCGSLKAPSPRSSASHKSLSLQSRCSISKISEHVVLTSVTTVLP
OX1R antag-2: OX1R (human) antagonism; O43613; inhibition, % at 6.6 µM; hit rate 1.8% among 330,000; OX1R-expressing cells, FRET antagonist read-out; in the data active means inhibition mostly above about 38%, no sharp cut-off; inactive means mostly below about 40%;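 further: 0% = agonist challenge alone and 100% = reference antagonist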
TAAR1 agonist: agonists of human TAAR1 | CHO RD-HGA16 TAAR1, Fluo-8 calcium fluorescence; vehicle wells 0%, saturating PEA agonist 100% | activation, % at 3 µM | hit rate 0.99% among 360,000;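 active means activation above the mean activation of all test compounds in the run plus 3 SD, cut at about 38% in these data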
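Test system: RD-HGA16 (CHO) cells co-expressing Gα16 and hTAAR1; dosing: one-point dosing at 3 µM (nominal); timing: 17-24 h seeding, 75 min 37 °C dye, 30 min RT; signal: kinetic Fluo-8 calcium fluorescence; read-out basis: % activation relative to PEA EC100 response; controls: DMSO and PEA EC100; replicates: n 1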
OX1R Fluo8 conf: OX1R (human) antagonism, confirmed; hit rate 38% among 1,100; shares compounds with OX1R antag-1; inhibition, % at 5 µM; CHO/OX1R cells, orexin A calcium Fluo-8 fluorescence; in the data active means inhibition above about 29%;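 further: 0% = agonist challenge alone and 100% = reference antagonist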
CHO Ca triplic: signal in parental CHO cells, OX1R antagonist counter-screen. shares compounds with OX1R antag-1. parental CHO-K1, ATP-induced calcium, Fluo-8 fluorescence. inhibition, % at 5.6 µM. hit rate 9.3% among 1,100;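 active means inhibition above a per-plate limit, the mean inhibition of that plate's test compounds plus 3 SD, cut at about 25% in these data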;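 further: 0% = ATP challenge with DMSO and 100% = DMSO without ATP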
OX1R HTRF conf: OX1R (human) antagonism, HTRF confirmed | shares compounds with OX1R antag-2 | OX1R-expressing cells, HTRF antagonist assay | inhibition, % at 6.6 µM | hit rate 49% among 1,800; in the data active means inhibition above about 55%;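 further: CHO cells expressing OX1R stimulated with orexin A at about EC80; 0% = agonist challenge alone and 100% = reference antagonist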
CHO-K1 HTRF: signal in parental CHO-K1 cells, OX1R antagonist counter-screen | shares compounds with OX1R antag-2 | HTRF counterscreen | inhibition, % at 6.6 µM | hit rate 48% among 1,800; in the data active means inhibition above about 17%;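 further: 0% = agonist challenge with vehicle and 100% = vehicle alone without agonist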
Numbers without * were called inactive; / = not tested or not shown.

SMILES | CHO parental Ca | TAAR1 antag | OX1R antag-1 | OX1R antag-2 | TAAR1 agonist | OX1R Fluo8 conf | CHO Ca triplic | OX1R HTRF conf | CHO-K1 HTRF
O=C(N/N=C/C(Br)=C/c1ccccc1)c1cc(-c2ccco2)[nH]n1 | -11.7 | 30.6 | 26.4 | 73.2* | 12.0 | 49.8* | 7.1 | 86.9* | 9.0
COc1ccc(CN2CC[C@H]3C=CC[C@@H](C(=O)Nc4ccc(Cl)c(C(F)(F)F)c4)[C@H]3C2=O)cc1OC | -25.7 | 17.3 | 63.4* | 86.3* | 13.8 | 69.8* | -11.9 | 89.3* | 3.0
O=C(CCCCn1cnc2c(=S)nc[nH]c21)Nc1ccc(C(=O)O)c(O)c1 | / | 0.5 | / | / | 3.9 | / | / | / | /
COc1c(C)cc(Br)cc1C(=O)Nc1ccc(Cc2ccncc2)cc1 | 17.8 | 21.6 | 31.0 | 40.8 | -0.5 | -8.6 | -4.9 | / | /
Cc1ccc2c(c1)Cc1nc3ccccc3nc1-2 | -12.7 | 9.1 | 40.0 | 86.6* | 4.5 | 33.1* | 12.0 | 90.1* | 7.8
Nc1cccc(C#Cc2ccc3c(=O)c4ccccc4oc3c2)c1 | -33.3 | 39.5 | 51.5* | 72.4* | 11.9 | 11.9 | 99.0* | 49.5 | 8.4
O=C(Nc1ccc(Cl)c(Cl)c1)c1cccc(S(=O)(=O)NCc2cccnc2)c1 | -3.4 | 25.1 | 36.3 | 66.7* | 35.3 | 38.3* | 55.1* | 77.3* | 5.2
O=C(NC(Cc1c[nH]c2ccccc12)C(=O)N/N=C/c1cccnc1)c1cccs1 (stereo not given) | -17.6 | 0.3 | 37.1 | 71.0* | 6.0 | 24.1 | -4.2 | 53.5 | -0.2
Cc1ccc2nc(C3CCCCC3)c(Cc3cccc(F)c3)n2c1 | / | -14.5 | / | / | 13.6 | / | / | / | /
COc1cc(Cl)c(C)cc1Nc1ncccn1 | -1.6 | -23.9 | 25.1 | 82.2* | 8.9 | 23.8 | -4.3 | 73.9* | 8.1
Cc1ccc(C(=O)Nc2ccc(S(=O)(=O)N3CCOCC3)cc2)cc1 | -12.3 | -1.7 | -11.8 | 5.5 | 11.9 | / | / | / | /
CC(/C=N/NC(=O)c1cc(-c2cccs2)[nH]n1)=C\c1ccccc1 | -14.5 | 35.1 | 45.0* | 88.2* | 15.3 | 45.0* | -2.3 | 73.0* | 11.3
CN(C)CCCNc1cc(C(C)(C)C)nc2c(-c3ccc(Cl)cc3)cnn12 | 12.9 | -6.4 | 30.9 | 9.4 | 3.9 | 25.0 | -2.9 | / | /
COC(=O)c1cc2c(c3c4cc(OC)ccc4n(S(=O)(=O)c4ccc(F)cc4)c13)C(=O)N(C)C2 | / | -8.5 | / | / | -2.7 | / | / | / | /
CC(CC(=O)Nc1cccc(S(=O)(=O)N2CCCCC2)c1)c1ccccc1 (stereo not given) | -7.8 | 16.4 | 34.8 | 29.2* | 6.0 | 3.5 | -12.9 | 49.4 | 2.6
Fc1ccc2nc3[nH]c4ccccc4c3nc2c1 | 7.2 | -9.7 | 36.4 | 97.8* | 7.3 | 9.8 | -3.2 | 64.3* | 1.6
O=C(Nc1cccc(Cl)c1)c1ccc(F)c(S(=O)(=O)NCc2ccc3c(c2)OCO3)c1 | -6.2 | 0.3 | 59.2* | 83.2* | 6.2 | 48.2* | -0.5 | 75.8* | -6.2
CC(C)n1c(=O)[nH][nH]c1=S | 11.2 | -12.9 | 38.9* | 63.2* | 2.3 | 54.8* | 4.4 | 78.5* | 12.0
CCOC(=O)c1c2c3c(cccc3[nH]c1=O)C(=O)c1ccccc1-2 | 12.4 | 4.2 | -22.5 | 8.7 | 5.9 | / | / | / | /
Cc1ccn2c(c1)nc(=S)n2C(=O)c1ccccc1 | -10.9 | -14.5 | -6.5 | 13.3 | 2.4 | / | / | / | /
COc1ccccc1Nc1nc(N)nc(-c2cc3ccccc3o2)n1 | -12.1 | 8.8 | 38.2 | 77.2* | 16.9 | 31.1* | -10.8 | 64.9* | 0.7
CCOC(=O)N1CCc2c(sc(N)c2C#N)C1 | -4.2 | -20.8 | -5.4 | -0.1 | 0.8 | / | / | / | /
Cc1c(NC(=O)c2cccc(-c3cc4ccccc4oc3=O)c2)cccc1-c1nc2ncccc2o1 | -19.4 | 43.3 | 31.6 | 66.5 | 10.2 | 23.6 | -15.9 | / | /
O=C(Nc1ccccc1)Nc1nnc(Cc2ccc(F)cc2)s1 | -1.7 | -23.1 | -19.7 | 7.8 | 11.7 | / | / | / | /
CC(=O)c1c(C)[nH]c(C(=O)CN2CCN(S(=O)(=O)c3ccc(C(C)C)cc3)CC2)c1C | -16.9 | 35.6 | 38.4 | 1.7 | 9.7 | 7.1 | 9.2 | / | /
SMILES | CHO parental Ca | TAAR1 antag | OX1R antag-1 | OX1R antag-2 | TAAR1 agonist | OX1R Fluo8 conf | CHO Ca triplic | OX1R HTRF conf | CHO-K1 HTRF
CCOC(=O)C1=C(C(=O)OCC)C2N(Cc3ccc(Br)cc3)c3ccccc3[C@@]23C[C@@H](C(=O)OC)N(S(=O)(=O)c2ccc(Br)cc2)C3=N1 (stereo not given in full) | / | -14.3 | / | / | 0.4 | / | / | / | /
CCOC(=O)C1(C)CCCN(C(=O)c2cccnc2)C1 (stereo not given) | / | -20.9 | / | / | 2.6 | / | / | / | /
Cc1ccc2nc3c(cc(C(=O)NCc4ccco4)c(=N)n3C3CCCC3)c(=O)n2c1 | -10.2 | -16.6 | -27.7 | 30.4 | -1.9 | / | / | / | /
CN(/N=C/c1cc([N+](=O)[O-])ccc1O)c1ccccc1 | -16.8 | 17.3 | 49.5* | 73.0* | 7.3 | 47.5* | -14.3 | 93.1* | -4.3
O=C(CC1CC2CCC1C2)N1CCN(S(=O)(=O)c2ccc(C(F)(F)F)cc2)CC1 (stereo not given) | / | -11.2 | / | / | 8.5 | / | / | / | /
COc1cccc(NC(=O)CN2C(=O)C(c3ccc(C)cc3)=NC23CCCCCC3)c1 | -27.7 | -5.2 | 41.4* | 75.2* | 2.4 | 47.4* | 0.4 | 87.2* | 2.7
c1ccc(Cn2nnnc2C(c2cccs2)N2CCCCCC2)cc1 (stereo not given) | 4.0 | 47.7 | 38.2 | 8.8 | 17.8 | -14.8 | -12.9 | / | /
CN(CC(=O)Nc1ccc(Cl)c(C(F)(F)F)c1)C(=O)Cc1ccsc1 | 11.0 | 40.4 | 27.9 | 49.5* | 19.8 | -3.2 | -18.7 | 28.8 | -23.0
O=C(O)/C=C/c1cn(-c2ccccc2)nc1-c1cc2ccccc2o1 | -0.7 | 17.9 | 9.1 | 26.9 | 2.2 | / | / | / | /
CN(Cc1ccccc1)C(=O)c1ccc(NC(=O)Cc2ccc(NC(=O)C3CCN(S(=O)(=O)c4cccc([N+](=O)[O-])c4)CC3)cc2)cc1 | / | -7.2 | / | / | 2.8 | / | / | / | /
CSc1nc2ccc3nc(NC(=O)c4cccs4)sc3c2s1 | -13.5 | 8.8 | 56.4* | 81.0* | 8.4 | 84.8* | -8.6 | 94.8* | 9.1
O=C(CSc1ccc(Br)c2cccc(Cl)c12)Nc1ccc(S(=O)(=O)Nc2nccs2)cc1 | 0.8 | -16.0 | 79.6* | 96.5* | 1.4 | 73.6* | -3.1 | 89.8* | 8.7
COC(=O)[C@]12CCCCC=C1N(Cc1ccc(Cl)cc1Cl)C(=O)[C@H](CC(=O)N1CCSCC1)C2 | / | 22.3 | / | / | 3.6 | / | / | / | /
CCn1c(SCC(=O)Nc2sc3c(c2C#N)CCCC3)nnc1-c1ccco1 | -22.3 | -16.8 | 30.9 | 93.8* | 10.2 | 21.2 | -15.1 | 77.8* | -1.0

High-throughput results (PubChem)
